Screens as filed in PubChem.
Compounds with a hit are over-represented: about 3.5% of the library has one in this group of screens.
RGS4 act = RGS4 potentiators or activators, primary screen, cell-based, HEK293 M3R inducible RGS4, calcium flux; AID 463111, 2010; B-score at 10 µM; 0.92% of 310,000 active; carbachol calcium flux Fluo4; stronger effect = lower value;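 active = B-score of the integrated calcium signal more than 4 SD below the library mean, with starting fluorescence not abnormally high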;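 note: negative B-score means reduced calcium response which marks RGS4 activation or potentiation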
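Assay system: Inducible-RGS4 HEK293 cells carrying M3 receptor | Schedule: Compound preincubation 20 min at room temperature before agonist | Signal: Kinetic calcium fluorescence imaging with Fluo4-AM dye, 2 µM | Read-out basis: B score from integrated fluorescence ratio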
MrgX1 allo act = positive allosteric modulators of MrgX1, primary screen, HEK293 cells, Fluo-4 calcium flux; Mas-related G-protein coupled receptor member X1 (Homo sapiens), Q96LB2; FDSS; stronger effect = higher value; B-score at 10 µM; 0.63% of 310,000 active;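 active = plate-corrected calcium response at least 3 library SD above typical, normal starting fluorescence, not activating the receptor alone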;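 note: compound read alongside a low EC10 to EC30 dose of BAM8-22 agonist; peak minus trough fluorescence over baseline measured at the second addition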
Target sequence (Q96LB2 whole entry, looked up): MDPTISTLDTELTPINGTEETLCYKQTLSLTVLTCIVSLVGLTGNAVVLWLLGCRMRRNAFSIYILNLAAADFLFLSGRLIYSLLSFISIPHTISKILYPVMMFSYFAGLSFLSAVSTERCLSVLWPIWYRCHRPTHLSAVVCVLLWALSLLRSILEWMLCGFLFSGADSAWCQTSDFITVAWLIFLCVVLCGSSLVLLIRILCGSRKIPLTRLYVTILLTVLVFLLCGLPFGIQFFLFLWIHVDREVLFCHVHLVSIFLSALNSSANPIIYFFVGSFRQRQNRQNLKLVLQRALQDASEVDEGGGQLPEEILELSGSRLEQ
MrgX1 antag = antagonists of human MrgX1 receptor, primary screen, HEK293 cells, Fluo-4 calcium flux. Mas-related G-protein coupled receptor member X1 (Homo sapiens), Q96LB2. BAM8-22 antagonism; stronger effect = lower value. B-score at 10 µM. 1.3% of 310,000 active. AID 588676, 2011;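 active = calcium-response B-score plate-corrected more than 3 library SD below zero, starting fluorescence within 5 deviations, no agonist response on first addition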;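 note: peak minus trough fluorescence over baseline after final BAM8-22 challenge near maximal dose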
MrgX1 agonist = agonists of human MrgX1 receptor, primary screen, HEK293 cells, Fluo-4 calcium flux | Fluo-4 calcium fluorescence, agonist mode; stronger effect = higher value | AID 588627, 2011 | 0.44% of 310,000 active | B-score at 10 µM;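 active = calcium response B-score plate-corrected fluorescence ratio at least 3 library SD, with starting fluorescence B-score inside 5 SD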
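System – MrgX1-expressing HEK293 cells · Incubation – cells plated overnight, dye loaded 0.5 h 37 °C, 0.5 h room temperature · Technique – kinetic Fluo-4 NW fluorescence of intracellular calcium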
RGS4 block = RGS4 inhibitors, primary screen, cell-based, HEK293 M3R inducible RGS4, calcium flux; Fluo-4 calcium flux; stronger effect = higher value; triggered by carbachol at its EC20; 0.45% of 310,000 active; AID 463165, 2010; B-score at 10 µM;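 active = B-score, a plate-corrected calcium signal, over three deviations above library mean, with baseline fluorescence within five deviations of library mean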;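 note: RGS4 expression induced by doxycycline in cells with stable M3 receptor; B-score is computed from the integrated fluorescence ratio over baseline after carbachol; higher B-score means a larger calcium signal and so more RGS4 inhibition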
Target sequence (P49798 whole entry, looked up): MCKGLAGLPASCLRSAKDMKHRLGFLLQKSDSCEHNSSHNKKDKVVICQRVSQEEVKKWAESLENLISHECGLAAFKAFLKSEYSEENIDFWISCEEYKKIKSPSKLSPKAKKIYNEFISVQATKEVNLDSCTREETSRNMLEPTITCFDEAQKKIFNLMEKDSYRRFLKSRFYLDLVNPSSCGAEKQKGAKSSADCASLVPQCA
RGS4 block valid = enhanced carbachol calcium response, M3R/RGS4 cells, RGS4 inhibitor project, cell-based, validation screen, HEK293 M3R/RGS4, calcium flux; shares compounds with RGS4 block; carbachol calcium Fluo-4 fluorescence; carbachol added at its EC20; 0 = buffer wells, 100 = carbachol control; calcium response, % at 10 µM; 65% of 1,700 active; AID 492999, 2010;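 active = duplicate-averaged calcium response above the buffer-only control mean plus 5 SD of those controls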;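 note: integrated fluorescence ratio F max minus min over baseline F0; higher response in RGS4-induced cells means RGS4 inhibition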
M3R Ca ctr = carbachol calcium response in non-induced M3R cells, confirmation, counter-screen for RGS4 inhibitor project, cell-based, HEK293 M3R; shares compounds with RGS4 block; carbachol calcium Fluo-4; submaximal (EC20) carbachol stimulus; buffer wells 0%, carbachol control wells 100%; activity (percent), % at 10 µM; 20% of 1,900 active; call rule not given here;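 note: RGS4 induction absent so cells express M3R without RGS4; higher means more calcium signal and flags a non-specific hit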
RGS4 inh ctr2 = second counter-screen for RGS4 inhibitors: non-induced cells without carbachol. HEK293 M3R/RGS4 non-induced, Fluo-4 calcium, no carbachol; normalised: buffer wells 0%, carbachol wells 100%. 22% of 1,900 active. calcium response (agonist-mode artifact), % at 10 µM. AID 493001. shares compounds with RGS4 block;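 active = duplicate-averaged calcium rise in uninduced cells above buffer wells' mean plus 5 SD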
Numbers without * were called inactive; i = inactive; . = no result shown.

SMILES	RGS4 act	MrgX1 allo act	MrgX1 antag	MrgX1 agonist	RGS4 block	RGS4 block valid	M3R Ca ctr	RGS4 inh ctr2
Cc1ccc(N2C(=O)Cc3ccccc3C2=O)cc1	i	i	i	i	i	i	i	i
Cc1cc(C(=O)COC(=O)c2ccccc2Br)c(C)n1CC1CCCO1 (stereo not drawn)	i	i	i	i	i	.	.	.
CCCCCCc1ccc(-c2ncc(N)cn2)cc1	i	i	i	i	6.7*	29%*	61%*	i
OC(COc1ccc2ccccc2c1Br)Cn1cnc(-c2ccccc2)c1 (stereo not drawn)	i	i	i	i	9.3*	10%*	i	i
O=c1[nH]c(/C=C/c2ccc(Br)cc2)nc2ccccc12	i	i	i	i	i	.	.	.
FC(F)(F)c1cc(CCN2CCNC[C@H]2Cc2cccc3ccccc23)cc(C(F)(F)F)c1	i	i	i	i	5.1*	7.0%*	i	i
O=C1/C(=C\c2ccccn2)SC(=S)N1Nc1ncc(C(F)(F)F)cc1Cl	i	i	i	i	i	.	.	.
COc1ccccc1C(=O)COC(=O)c1cc([N+](=O)[O-])ccc1N1CCOCC1	i	i	i	i	i	.	.	.
COc1ccc(C(=O)CC(=O)C(=O)Nc2ccc(Cl)cc2)cc1	i	i	i	i	i	.	.	.
Cc1onc(-c2ccccc2)c1C(=O)Nc1ccccc1NC(=O)c1c(-c2ccccc2)noc1C	i	i	i	i	i	.	.	.
Cc1ccccc1Nc1sc(C(=O)Nc2cccc(Cl)c2)c(N)c1C(N)=O	i	.	.	.	6.6*	5.0%*	i	i
Nc1cccn2c(-c3ccc(Cl)c(Cl)c3)cnc12	i	i	i	i	12*	7.5%*	i	i
O=C(CSc1nnc(NC(=O)c2ccc(F)cc2F)s1)NC1CC1	i	i	i	i	i	.	.	.
Cc1ccc(C(=O)N/C(=C\c2ccccc2)C(=O)NCc2cccnc2)cc1	i	i	i	i	i	i	i	i
O=C(NCCc1ccccc1)C(c1cccs1)N(C(=O)c1csnn1)C1CC1 (stereo not drawn)	i	i	i	i	i	.	.	.
O=C1NC(=O)/C(=C/c2ccc(-c3cc(C(=O)O)ccc3Cl)o2)S1	i	i	i	i	6.2*	12%*	i	i
O=C1/C(=C\c2ccc(O)cc2)SC(=S)N1Cc1ccccc1	i	i	i	i	8.1*	14%*	i	28%*
CCCCNC(=O)NS(=O)(=O)c1ccc(NC(=O)CCC(=O)c2cccs2)cc1	i	i	i	i	i	.	.	.
Cc1cc(C)cc(NC(=O)C2CCN(S(=O)(=O)c3ccc4c(c3)NC(=O)C(C)S4)CC2)c1 (stereo not drawn)	i	i	i	i	i	.	.	.
CC(=O)Oc1ccc([C@@H]2COc3c(ccc4c3C=CC(C)(C)O4)C2)c(OC(C)=O)c1	i	i	i	i	6.1*	17%*	i	i
Oc1ccc(N=Nc2ccccc2)o1	i	i	i	i	4.9*	7.5%*	i	i
COc1ccc(-c2csc(NC(C)c3nc4cc(Cl)c(N5CCCCC5)cc4n3CCOCCO)n2)cc1 (stereo not drawn)	i	i	i	i	i	i	i	i
C/C(=N\N=C1\NC(=O)C(CC(=O)Nc2ccc(Cl)cc2)S1)c1ccco1 (stereo not drawn)	i	i	i	i	i	.	.	.
Cc1ccccc1NCC(=O)N/N=C/c1c(C)c(C(=O)c2ccc(Cl)cc2)n2ccccc12	i	i	i	i	i	i	i	31%*
COc1ccc(C2C(C#N)=C(N)Oc3cc(O)ccc32)cc1C (stereo not drawn)	i	i	i	i	i	.	31%*	21%*
SMILES	RGS4 act	MrgX1 allo act	MrgX1 antag	MrgX1 agonist	RGS4 block	RGS4 block valid	M3R Ca ctr	RGS4 inh ctr2
O=[N+]([O-])c1cc(C(F)(F)F)ccc1NCCc1c[nH]c2ccc(O)cc12	i	i	i	i	13*	20%*	i	i
Cc1sc2nc3ccc(NCc4ccco4)nn3c(=O)c2c1C	i	i	i	i	8.3*	i	i	16%*
Nc1nc(-c2ccc(Br)cc2)cs1	i	i	i	i	i	.	.	.
CS(=O)(=O)c1ccccc1-c1nnc(NC(=O)c2ccc(S(=O)(=O)N3CCCC3)cc2)o1	i	i	i	i	i	.	.	.
CC12CCC(C(=O)N/N=C/c3ccc(O)cc3O)(OC1=O)C2(C)C (stereo not drawn)	i	i	i	i	i	.	.	.
COc1ccc(C(=O)/C=C/c2ccc(O)cc2)c(O)c1CC=C(C)C	i	i	i	i	6.4*	19%*	i	i
CC12CCC(C(=O)Nc3ccccc3)(C/C1=N\O)C2(C)C (stereo not drawn)	i	i	i	i	i	.	.	.
CCN(CC(=O)Nc1ccc(NC(C)=O)cc1)C(=O)Cc1ccc(Cl)c(Cl)c1	i	.	.	.	i	.	.	.
COC(=O)c1ccccc1NC(=O)N[C@@H](C)C(=O)OC	i	i	i	i	i	.	.	.
CC(C)NCC(O)c1cc(O)cc(O)c1 (stereo not drawn)	i	i	i	i	4.8*	22%*	52%*	i
CC(=O)Nc1ccc(OC(=O)N2CCCC2)cc1	i	i	i	i	i	.	.	.
COc1ccc(N2CCN(C(=O)Cc3csc(NC(=O)Nc4ccccc4OC)n3)CC2)cc1	i	i	i	i	i	.	.	.
O=C(N/C(=C/c1ccco1)C(=O)N1CCCCCC1)c1ccccc1	i	i	i	i	i	.	.	.
CCCCC1=CC2=C(c3ccco3)C(=O)C(C)(OC(=O)c3ccc(OC)cc3)C(=O)C2=CN1C(CO)CO (stereo not drawn)	i	i	i	i	i	.	.	.
COc1ccc(OCCSc2nnc(Cc3cccc4ccccc34)n2N)cc1	i	i	i	i	i	.	i	i
Cc1sc(NC(=O)c2ccco2)nc1-c1ccccc1	i	i	i	i	7*	31%*	i	i
